# Laboratory results from ChEMBL document CHEMBL4364279, “Design, synthesis, in-silico and biological evaluation of novel chalcone-O-carbamate derivatives as multifunctional agents for the treatment of Alzheimer's disease” (Eur J Med Chem, 2019).
# Calls of active or inactive are those of the source. The calls are words filed in the database; no cut-off is given here.
# Assays:
# in vitro = details: PAMPA, pH 7.4
# [1] = Metal chelating activity of the compound assessed as formation of Fe2+-compound complex at 37.5 uM after 30 mins by UV-vis absorption spectra analysis
# In short: (§1)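 Metal binding examined by plate-reader absorbance scan using CuCl2, ZnCl2, AlCl3, FeSO4, CuCl and Fe(NO3)3 as metal sources.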
# [2] = target: Cholinesterase (Equus caballus) (UniProt P81908); assay: Reversible inhibition of equine serum BuChE assessed as enzyme activity at IC50 using butyrylthiocholine iodide as substrate by Ellman's method relative to control; parameters: scale not given: the % may be the effect or the level left
# [3] = Toxicity in Kunming mouse assessed as mortality at 20 to 500 mg/kg measured up to 14 days; assay type: organism-based; details: in vivo, 336 h
# [4] = Disaggregation of Cu2+ induced preformed fibrils of amyloid beta (1 to 42) (unknown origin) at 25 uM preincubated with Cu2+ for 24 hrs followed by compound addition and measured after 24 hrs by thioflavin-T based fluorescence assay relative to control
# In short: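 Aβ1-42 (25 µM) and Cu2+ (25 µM) preincubated at 37 °C for 24 h, then compound (25 µM) added and incubated a further 24 h at 37 °C. ThT (5 µM in 50 mM glycine-NaOH, pH 8.5) added; fluorescence at ex 446/em 490 nm, background subtracted, % vs no-compound control. Three independent experiments.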
# [5] = target: T1, Amine oxidase [flavin-containing] A (Homo sapiens, UniProt P21397); assay: Inhibition of recombinant human MAO-A expressed in baculovirus infected BTI insect cells at 12.5 uM using kynuramine as substrate measured after 30 mins by fluorescence based assay relative to control; details: 0.5 h
# T1 sequence (P21397 whole entry): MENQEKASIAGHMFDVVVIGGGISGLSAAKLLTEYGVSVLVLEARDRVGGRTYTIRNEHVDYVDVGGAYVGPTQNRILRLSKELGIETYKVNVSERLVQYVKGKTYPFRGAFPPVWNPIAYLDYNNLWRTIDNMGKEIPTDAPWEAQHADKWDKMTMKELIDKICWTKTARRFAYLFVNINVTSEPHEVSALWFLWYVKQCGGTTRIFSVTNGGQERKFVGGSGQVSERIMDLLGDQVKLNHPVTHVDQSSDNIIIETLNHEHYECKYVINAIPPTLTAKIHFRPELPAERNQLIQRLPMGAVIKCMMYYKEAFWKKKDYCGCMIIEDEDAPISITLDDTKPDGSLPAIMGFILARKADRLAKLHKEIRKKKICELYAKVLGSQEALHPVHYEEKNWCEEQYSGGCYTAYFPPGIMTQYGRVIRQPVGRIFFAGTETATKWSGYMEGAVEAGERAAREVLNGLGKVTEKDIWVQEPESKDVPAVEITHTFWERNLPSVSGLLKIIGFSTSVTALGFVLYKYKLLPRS
# Mus musculus [6] = assay: Reversal of scopolamine-induced memory cognitive memory impairment in Kunming mouse assessed as change in spontaneous alteration behavior at 7.8 mg/kg, ig pretreated for 30 mins followed by scopolamine challenge and after 30 mins by Y-maze test (reference value: 45.6%); assay type: functional
# Mus musculus [7] = assay: Effect on total arm entries in Kunming mouse model of scopolamine-induced cognitive impairment in at 2.6 to 23.4 mg/kg, ig pretreated for 30 min followed by scopolamine challenge and measured after 30 mins by Y-maze test; assay type: ADME, organism-based; details: in vivo, po, 0.5 h
# [8] = Metal chelating activity of the compound assessed as formation of Cu2+-compound complex by measuring red shift in maximum absorption at 37.5 uM after 30 mins by UV-vis absorption spectra analysis (reference value: 359 nanometer)
# In short: as §1
# Sequence of Cholinesterase (Equus caballus) (P81908 whole entry): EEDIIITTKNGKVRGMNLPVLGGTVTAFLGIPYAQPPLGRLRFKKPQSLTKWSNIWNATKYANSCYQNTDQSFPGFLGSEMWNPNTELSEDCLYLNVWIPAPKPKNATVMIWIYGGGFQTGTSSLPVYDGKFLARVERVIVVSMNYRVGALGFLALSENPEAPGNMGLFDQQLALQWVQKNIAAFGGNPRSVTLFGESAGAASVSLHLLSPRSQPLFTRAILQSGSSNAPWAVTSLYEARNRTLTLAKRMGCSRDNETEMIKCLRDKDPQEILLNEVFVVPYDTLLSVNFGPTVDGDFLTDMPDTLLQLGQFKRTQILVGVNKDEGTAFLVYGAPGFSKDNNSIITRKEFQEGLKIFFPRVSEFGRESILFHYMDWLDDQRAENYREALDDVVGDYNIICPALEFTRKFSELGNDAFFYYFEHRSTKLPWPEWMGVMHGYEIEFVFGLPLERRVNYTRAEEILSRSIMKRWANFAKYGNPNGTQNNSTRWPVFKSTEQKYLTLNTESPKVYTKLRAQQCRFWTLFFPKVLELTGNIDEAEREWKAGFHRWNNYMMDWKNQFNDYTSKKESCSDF
smiles,measurement,setting,value
CCN(C)C(=O)Oc1cccc(/C=C/C(=O)c2ccccc2O)c1,Papp at 100 ug/ml,in vitro,15.7 ×10⁻⁶ cm/s
same,Activity,[1],inactive
same,Activity,[2],50.1%
same,Activity,[3],Non-Toxic
same,Activity,[4],83.1%
same,inhibition at 12.5 µM,[5],16.4%
same,Activity,Mus musculus [6],65.1%
same,Activity,Mus musculus [7],Non-Toxic
same,Activity,[8],435 nm
